Where no end group is shown, it is not given here.
Key:
[1] = Zinc-induced aggregation by light scattering; format: physicochemical; details: 15 µM peptide, 1 molar equivalent Zn2+, 200 mM MOPS pH 7.4, 80 mM NaCl, 1.8 mM TCEP, 20 °C, 200 s
Procedure, shortened: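 Wild-type and mutant peptides handled anaerobically in TCEP buffers; concentration set by A280 in 6M guanidine hydrochloride. Zn(NO3)2 hand-mixed into sample in a Peltier-held cuvette. Light scattering followed over time on a single-photon counting fluorometer; single exponential functions fitted to intensity versus time.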

HIV Vif = details: micromolar levels of chelator; cited from earlier work
[2] = tested on: GST-Cul5 (human Cul5 amino acids 1–384); experiment: HCCHp pull-down by GST-Cul5; format: binding; details: GST control, 40 µM Zn(NO3)2 vs no zinc
Procedure, shortened: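 GST-Cul5 (human Cul5 residues 1–384, from E. coli) immobilised on glutathione resin, 10 min at 4 °C, in 50 mM HEPES pH 7.4, 150 mM NaCl, 200 µM TCEP; 20 µM peptide added for 10 min; split, ±40 µM Zn(NO3)2 for 10 min; six washes; SDS-PAGE, SYPRO Ruby stain; bands normalised to a 27-kDa marker and quantified against peptide and GST-Cul5 standard curves.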

Compound	Total change in scattered light intensity, rank order of peptides [1]	Effect of chelator on Cul5 recruitment and APOBEC3G degradation (HIV Vif)	Change in amount of HCCHp bound to GST when zinc was included [2]
ELADQLIHLYYFDCFSDSAIRKALLGAIVSPRCEYQAGHNKV (cysteines drawn unpaired) [H127A]	H108A < H139A < H127A < wild type < C114S < C114/133S < C133S	–	–
ELADQLIHLYYFDCFSDSAIRKALLGHIVSPRSEYQAGHNKV [C133S]	H108A < H139A < H127A < wild type < C114S < C114/133S < C133S	–	–
c1ccc(CN(CCN(Cc2ccccn2)Cc2ccccn2)Cc2ccccn2)nc1 [N,N,N′,N′-tetrakis-(2-pyridylmethyl) ethylenediamine]	–	inhibits Cul5 recruitment and APOBEC3G degradation	–
ELADQLIALYYFDCFSDSAIRKALLGHIVSPRCEYQAGHNKV (cysteines drawn unpaired) [H108A]	H108A < H139A < H127A < wild type < C114S < C114/133S < C133S	–	–
ELADQLIHLYYFDSFSDSAIRKALLGHIVSPRCEYQAGHNKV [C114S]	H108A < H139A < H127A < wild type < C114S < C114/133S < C133S	–	–
ELADQLIHLYYFDCFSDSAIRKALLGHIVSPRCEYQAGHNKV (cysteines drawn unpaired) [HCCHp]	H108A < H139A < H127A < wild type < C114S < C114/133S < C133S	–	did not increase significantly
ELADQLIHLYYFDCFSDSAIRKALLGHIVSPRCEYQAGANKV (cysteines drawn unpaired) [H139A]	H108A < H139A < H127A < wild type < C114S < C114/133S < C133S	–	–

Reference: paper PMC2729716 (Biochemistry, 2009)
